Measurements as given in ChEMBL document CHEMBL1125533, “Novel 1-(pyridylphenyl)-1-phenyl-2-imidazolylethanols with topical antiinflammatory activity” (J Med Chem, 1992).

Legend:
[1] = Partition coefficient (logP); type: physicochemical; settings: octanol/water
Method in brief: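 log P estimated from reversed-phase HPLC retention time. Calibration curve built from shake-flask octanol/water log P values of eight pyridines. Log RT vs log P was linear.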

[2] = tested on: Mus musculus; test: In vivo inhibitory activity in a phorbol myristyl acetate (PMA) ear edema model at a dose of 100 ug/ear; type: functional
Method in brief: (§1)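 Mouse ear edema, topical: inflammation induced by PMA, A23187 or arachidonic acid on one ear, with the unchallenged ear as control. Mice were killed by cervical dislocation at set times after challenge, and 6 mm punches were weighed. Edema = challenged minus unchallenged punch weight. Percent inhibition = [(C−T)/C]×100 at 100 μg/ear. Duplicate separate experiments, 10 animals per group. Student's t test.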

[3] = target: T1, Polyunsaturated fatty acid 5-lipoxygenase (Rattus norvegicus, UniProt P12527); test: Inhibitory activity against 5-lipoxygenase of RBL-1 cell line; type: cell-based
T1 sequence (P12527 whole entry): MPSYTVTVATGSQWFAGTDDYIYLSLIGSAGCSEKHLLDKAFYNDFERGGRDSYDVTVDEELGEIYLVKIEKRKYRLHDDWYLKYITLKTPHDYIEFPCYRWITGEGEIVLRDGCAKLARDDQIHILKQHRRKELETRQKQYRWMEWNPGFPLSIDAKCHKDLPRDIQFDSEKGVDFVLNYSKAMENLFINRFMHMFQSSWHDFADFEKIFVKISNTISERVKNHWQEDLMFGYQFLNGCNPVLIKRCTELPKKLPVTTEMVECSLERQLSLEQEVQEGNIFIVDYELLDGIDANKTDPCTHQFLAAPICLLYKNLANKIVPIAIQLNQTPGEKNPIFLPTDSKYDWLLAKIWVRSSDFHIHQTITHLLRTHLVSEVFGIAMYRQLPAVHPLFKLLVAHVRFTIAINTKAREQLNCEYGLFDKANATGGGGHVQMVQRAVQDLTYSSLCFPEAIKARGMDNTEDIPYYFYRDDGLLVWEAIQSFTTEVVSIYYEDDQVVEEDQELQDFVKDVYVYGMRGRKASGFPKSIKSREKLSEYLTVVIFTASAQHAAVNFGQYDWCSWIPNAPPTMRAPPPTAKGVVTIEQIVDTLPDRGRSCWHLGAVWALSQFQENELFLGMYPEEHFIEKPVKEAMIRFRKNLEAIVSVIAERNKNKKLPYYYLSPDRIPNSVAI

[4] = tested on: Mus musculus; test: (§2) In vivo inhibitory activity against A-23187 ear edema at a dose of 100 ug/ear; type: functional; method in brief: as §1
[5] = tested on: Mus musculus; test: (§3) In vivo inhibitory activity against arachidonic acid(AA) ear edema at a dose of 100 ug/ear; type: functional; method in brief: as §1
[6] = tested on: Mus musculus; test: In vivo inhibitory activity against phorbol myristyl acetate (PMA) ear edema at a dose of 100 ug/ear; type: functional; method in brief: as §1
[7] = target: T2, Cyclooxygenase (Bos taurus, UniProt O62664+O62698); test: Inhibitory activity against Prostaglandin G/H synthase (bovine seminal vesicles); type: protein assay
T2 sequence (O62664 whole entry): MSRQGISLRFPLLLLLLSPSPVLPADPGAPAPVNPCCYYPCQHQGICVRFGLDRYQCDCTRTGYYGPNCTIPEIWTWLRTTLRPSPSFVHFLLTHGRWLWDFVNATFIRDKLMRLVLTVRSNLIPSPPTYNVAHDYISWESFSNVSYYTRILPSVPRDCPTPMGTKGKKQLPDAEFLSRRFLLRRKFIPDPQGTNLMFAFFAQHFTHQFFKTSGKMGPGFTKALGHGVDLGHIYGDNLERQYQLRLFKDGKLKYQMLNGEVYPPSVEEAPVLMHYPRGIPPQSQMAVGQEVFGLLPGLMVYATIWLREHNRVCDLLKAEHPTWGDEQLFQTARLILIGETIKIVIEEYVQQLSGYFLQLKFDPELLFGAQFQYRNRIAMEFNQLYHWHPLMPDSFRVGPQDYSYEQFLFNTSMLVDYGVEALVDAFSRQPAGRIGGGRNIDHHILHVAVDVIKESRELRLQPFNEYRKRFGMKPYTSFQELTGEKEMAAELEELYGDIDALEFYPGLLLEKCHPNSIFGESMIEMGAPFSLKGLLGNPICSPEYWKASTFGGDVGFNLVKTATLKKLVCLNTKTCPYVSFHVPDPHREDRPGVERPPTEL
T2 sequence (O62698 whole entry): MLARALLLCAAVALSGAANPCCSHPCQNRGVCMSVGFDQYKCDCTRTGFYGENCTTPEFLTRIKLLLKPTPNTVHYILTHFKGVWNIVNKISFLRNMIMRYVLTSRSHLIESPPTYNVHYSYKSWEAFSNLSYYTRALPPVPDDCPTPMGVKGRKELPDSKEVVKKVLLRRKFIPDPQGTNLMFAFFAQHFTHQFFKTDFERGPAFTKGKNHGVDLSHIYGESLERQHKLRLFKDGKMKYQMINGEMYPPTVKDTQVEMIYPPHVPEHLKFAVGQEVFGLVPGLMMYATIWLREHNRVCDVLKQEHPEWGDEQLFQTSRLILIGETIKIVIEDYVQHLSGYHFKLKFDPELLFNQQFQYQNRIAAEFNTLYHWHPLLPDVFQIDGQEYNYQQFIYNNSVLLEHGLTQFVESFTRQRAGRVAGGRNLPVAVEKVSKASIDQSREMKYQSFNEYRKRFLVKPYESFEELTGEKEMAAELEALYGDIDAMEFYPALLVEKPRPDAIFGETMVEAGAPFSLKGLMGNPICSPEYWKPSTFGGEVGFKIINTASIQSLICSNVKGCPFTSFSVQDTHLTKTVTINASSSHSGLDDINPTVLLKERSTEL

[8] = tested on: Mus musculus; test: as §3; type: functional; remark: listed apart in the source
Method in brief: (§4)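 Topical mouse ear edema test at 100 µg/ear; the inflammogen is applied to one ear and the unchallenged ear serves as control. Mice are killed by cervical dislocation at set times, and 6 mm biopsy punches from each ear are weighed. Edema is the challenged-minus-unchallenged weight. Percent inhibition is [(C−T)/C]×100. Duplicate separate experiments, 10 animals per group; averages of two or more determinations.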

[9] = tested on: Mus musculus; test: as §2; type: functional; method in brief: as §4; remark: listed apart in the source

Row | Compound | logP [1] | Inhibition [2] [%] | further results
1 | OC(Cn1cncn1)(c1ccc(F)cc1)c1ccc(-c2ccncc2)cc1 (stereo not given) | 1.67 | 53 | 
2 | Oc1ccc(C(O)(Cn2ccnc2)c2ccc(-c3ccncc3)cc2)cc1 (stereo not given) | 2.49 | 37 | 
3 | OC(Cn1ccnc1)(c1ccc(Br)cc1)c1ccc(F)cc1F (stereo not given) | 3.44 | 22 | 
4 | OC(Cn1ccnc1)(c1ccc(-c2ccncc2)cc1)c1ccc(C(F)(F)F)cc1 (stereo not given) | 3.11 | 58 | 
5 | COC(=O)c1ccc(C(O)(Cn2ccnc2)c2ccc(-c3ccncc3)cc2)cc1 (stereo not given) | 2.61 | 62 | 
6 | OC(Cn1ccnc1)(c1ccc(F)cc1)c1ccccc1-c1cccnc1 (stereo not given) | 3.26 | 62 | 
7 | OC(Cn1ccnc1)(c1ccc(Cl)cc1)c1ccc(-c2ccncc2)cc1 (stereo not given) | 3.27 | 58 | 
8 | O=Cc1ccc(C(O)(Cn2ccnc2)c2ccc(-c3ccncc3)cc2)cc1 (stereo not given) | 2.38 | 67 | 
9 | OC(Cn1ccnc1)(c1ccc(F)cc1)c1cccc(-c2cccnc2)c1 (stereo not given) | 3.22 | 64 | 
10 | OC(Cn1ccnc1)(c1ccc(F)cc1)c1ccc(-c2ccccn2)cc1 (stereo not given) | 3.58 | 63 | 
11 | OC(Cn1ccnc1)(c1ccc(F)cc1)c1ccc(F)cc1 | 2.95 | 50 | 
12 | OC(CN1CCCC1)(c1ccc(F)cc1)c1ccc(-c2ccncc2)cc1 (stereo not given) | 3.84 | 24 | 
13 | COc1ccc(C(O)(Cn2ccnc2)c2ccc(Br)cc2)cc1 (stereo not given) | 4.02 | 31 | 
14 | OC(Cn1ccnc1)(c1ccc(F)cc1)c1cccc(Br)c1 (stereo not given) | 3.3 | 38 | 
15 | OC(Cn1ccnc1)(c1ccc(-c2ccccn2)cc1)c1ccc(F)cc1F (stereo not given) | 3.65 | 51 | 
16 | OCc1ccc(C(O)(Cn2ccnc2)c2ccc(-c3ccncc3)cc2)cc1 (stereo not given) | 2.4 | 24 | 
17 | Cc1ccc(C(O)(Cn2ccnc2)c2ccc(Br)cc2)cc1 (stereo not given) | 3.55 | 18 | 
18 | CN(C)c1ccc(C(O)(Cn2ccnc2)c2ccc(-c3ccncc3)cc2)cc1 (stereo not given) | 3.29 | 34 | 
19 | OC(Cn1ccnc1)(c1ccc(-c2cccnc2)cc1)c1ccc(F)cc1F (stereo not given) | 3.31 | 52 | 
20 | OC(Cn1ccnc1)(c1ccc(F)cc1)c1ccc(-c2ccncc2)cc1 (stereo not given) | 2.47 | 72 | IC50 [3]: > 25 µM; ED50 [4]: 21 ug ear-1; ED50 [5]: 543 ug ear-1; ED50 [6]: 4.6 ug ear-1; IC50 [7]: > 750 µM
21 | CC(=O)N1CCN(c2ccc(OCC3COC(Cn4ccnc4)(c4ccc(Cl)cc4Cl)O3)cc2)CC1 (stereo not given) [KETOCONAZOLE] |  |  | IC50 [3]: > 25 µM; ED50 [6]: 34 ug ear-1; Inhibition [8]: 10%; IC50 [7]: > 750 µM; Inhibition [9]: 8%
22 | OC(Cn1ccnc1)(c1cccc(Br)c1)c1ccc(F)cc1F (stereo not given) | 3.6 | 42 | 
23 | CC(=O)c1ccc(C(O)(Cn2ccnc2)c2ccc(-c3ccncc3)cc2)cc1 (stereo not given) | 2.41 | 78 | 

Row | Compound | logP [1] | Inhibition [2] [%] | further results
24 | OC(Cn1ccnc1)(c1ccc(F)cc1)c1ccc(Br)cc1 (stereo not given) | 3.42 | 29 | 
25 | COc1ccc2c(c1)c(CC(=O)O)c(C)n2C(=O)c1ccc(Cl)cc1 [INDOMETHACIN] |  | 10 | IC50 [3]: > 25 µM; ED50 [4]: 254 ug ear-1; ED50 [5]: 902 ug ear-1
26 | OC(Cn1ccnc1)(c1ccccc1)c1ccc(Br)cc1 (stereo not given) | 3.35 | 37 | 
27 | OC(Cn1ccnc1)(c1ccc(F)cc1)c1cccc(-c2ccncc2)c1 (stereo not given) | 2.91 | 74 | 
28 | COc1ccc(C(O)(Cn2ccnc2)c2ccc(-c3ccncc3)cc2)cc1 (stereo not given) | 3.55 | 74 | 
29 | OC(Cn1ccnc1)(c1ccc(Br)cc1)c1ccccc1Cl (stereo not given) | 3.87 | 26 | 
30 | OC(Cn1ccnc1)(c1ccccc1)c1ccc(-c2ccncc2)cc1 (stereo not given) | 2.29 | 69 | 
31 | Oc1c(Cc2ccccc2)ccc2ccccc12 |  |  | ED50 [4]: 5 ug ear-1; ED50 [5]: 7 ug ear-1; ED50 [6]: 764 ug ear-1; IC50 [7]: > 750 µM
32 | COC(C)(OC)c1ccc(C(O)(Cn2ccnc2)c2ccc(-c3ccncc3)cc2)cc1 (stereo not given) | 3.45 | 61 | 
33 | OC(Cn1cccc1)(c1ccc(F)cc1)c1ccc(-c2ccncc2)cc1 (stereo not given) | 2.35 | 58 | 
34 | COc1c(OC)c(OC(C)=O)c2cc(Cl)ccc2c1OC(C)=O [LONAPALENE] |  | 15 | IC50 [3]: 0.74 µM; ED50 [4]: 32 ug ear-1; ED50 [5]: 103 ug ear-1; IC50 [7]: > 750 µM
35 | OC(Cn1ccnc1)(c1ccc(F)cc1)c1cccc(-c2ccccn2)c1 (stereo not given) | 3.34 | 61 | 
36 | OC(Cn1ccnc1)(c1ccc(-c2ccncc2)cc1)c1ccc(F)cc1F (stereo not given) | 2.54 | 73 | 
37 | OC(CN1CCOCC1)(c1ccc(F)cc1)c1ccc(-c2ccncc2)cc1 (stereo not given) | 2.82 | 41 | 
38 | OC(Cn1cnc2ccccc21)(c1ccc(F)cc1)c1ccc(-c2ccncc2)cc1 (stereo not given) | 2.06 | 40 | 
39 | OC(CCc1ncc[nH]1)(c1ccc(F)cc1)c1ccc(F)cc1 | 3.13 | 52 | 
40 | Cc1ccc(C(O)(Cn2ccnc2)c2ccc(-c3ccncc3)cc2)cc1 (stereo not given) | 3.13 | 62 | IC50 [3]: > 25 µM; ED50 [4]: 13 ug ear-1; ED50 [6]: 13.2 ug ear-1; Inhibition [8]: 16%; IC50 [7]: > 750 µM
41 | OC(Cn1ccnc1)(c1ccc(F)cc1)c1ccc(-c2ccccc2)cc1 (stereo not given) | 4.23 | 25 | 
42 | OC(Cn1ccnc1)(c1ccc(-c2ccccc2)cc1)c1ccc(-c2ccncc2)cc1 (stereo not given) | 3.86 | 49 | 
43 | OC(Cn1cccn1)(c1ccc(F)cc1)c1ccc(-c2ccncc2)cc1 (stereo not given) | 2.14 | 28 | 
44 | OC(Cn1ccnc1)(c1ccc(F)cc1)c1ccccc1-c1ccncc1 (stereo not given) | 2.51 | 86 | 
45 | OC(Cn1ccnc1)(c1ccc(-c2ccncc2)cc1)c1ccccc1Cl (stereo not given) | 3.37 | 41 | 
